Results: article PMC8518898 (Journal of Clinical Pharmacology, 2021)
“Also recorded” adds a separate entry of the source. Read-outs that look alike come from different tables or passages of the source. Marks after values point to notes of the source that are not given here.

Assays:
[1] = tested on: IFN‐α signaling (JAK1/TYK2 kinase dimer); experiment: In vitro whole blood inhibition of IFN-α signaling; type: cell-based; details: read-out: unbound IC50 (IC50,u) of IFN‐α signaling; IC50,u = IC50 × [fu / (blood/plasma ratio)]
[2] = Phase 1 hepatic impairment study; type: in vivo, human; details: for MRAUCinf (ratio of metabolite to abrocitinib for AUCinf) / tmax / AUCinf / AUClast / Cmax / AUC(0-inf) / AUC(0-t): single 200-mg oral dose of abrocitinib; for MRAUCinf (ratio of metabolite to abrocitinib for AUCinf) / AUCinf / AUClast / Cmax / AUC(0-inf) / AUC(0-t): geometric mean (geometric %CV); for tmax: median (range); for AUC(0-inf): AUCinf; for AUC(0-t): AUClast
JAK2 = details: metabolites; ref data on file; cited from earlier work
JAK3 = details: metabolites; ref data on file; cited from earlier work
tyrosine kinase 2 (TYK2) = details: metabolites; ref data on file; cited from earlier work
JAK1 = details: ref data on file; cited from earlier work
[3] = single oral dose 200-mg abrocitinib/80 μg (500 nCi) [14C]; ref data on file; cited from earlier work
[4] = target: IFN‐α signaling (JAK1/TYK2 kinase dimer); details: read-out: In vitro whole blood IFN‐α IC50, ref data on file; cited from earlier work
[5] = ref data on file; cited from earlier work
[6] = ref data on file; cited from earlier work; remark: listed apart in the source
[7] = Phase 1 hepatic impairment study; type: in vivo, human
Procedure, shortened: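 Single oral dose after an overnight fast, 8 subjects per hepatic function group. Adverse events, vital signs, physical exams, 12-lead ECGs and safety laboratory tests were assessed up to 72 h post-dose. Treatment-emergent events were scored for incidence, severity and causality. Clinically significant lab abnormalities or ongoing events were followed up by telephone or onsite visit at 28–35 days.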

[8] = ref data on file; cited from earlier work; remark: listed apart in the source
[9] = cited from earlier work
[10] = once daily 100 mg or 200 mg; cited from earlier work
[11] = up to 800-mg single dose, repeated total daily doses up to 400 mg; cited from earlier work
[12] = mild hepatic impairment compared to normal hepatic function
[13] = mild hepatic impairment, plasma
[14] = moderate hepatic impairment compared to normal hepatic function
[15] = moderate hepatic impairment, plasma
[16] = normal hepatic function, plasma
[17] = human, plasma, po, 200 mg, mild hepatic impairment
[18] = human, plasma, po, 200 mg, moderate hepatic impairment
[19] = human, plasma, po, 200 mg, normal hepatic function

CN(c1ncnc2[nH]ccc12)C1CC(NS(=O)(=O)CCCO)C1 (stereo not drawn) [M1]
IC50 [1]: 165 nM
unadjusted geometric mean ratio for MRAUCinf [2, 12]: 0.239
MRAUCinf (ratio of metabolite to abrocitinib for AUCinf) ([2]; mild hepatic impairment): 0.05 (54)
tmax ([2]; mild hepatic impairment): 1.50 (1.00‐4.00) h
AUCinf [2, 13]: 357.6 (49) ng • h/mL
AUClast [2, 13]: 338.1 (52) ng • h/mL
Cmax [2, 13]: 56.3 (54) ng/mL
unadjusted geometric mean ratio for MRAUCinf [2, 14]: 0.320
MRAUCinf (ratio of metabolite to abrocitinib for AUCinf) ([2]; moderate hepatic impairment): 0.06 (111)
tmax ([2]; moderate hepatic impairment): 2.00 (1.00‐3.00) h
AUCinf [2, 15]: 552.7 (51) ng • h/mL
AUClast [2, 15]: 534.9 (52) ng • h/mL
Cmax [2, 15]: 68.9 (57) ng/mL
MRAUCinf (ratio of metabolite to abrocitinib for AUCinf) ([2]; normal hepatic function): 0.19 (100)
tmax ([2]; normal hepatic function): 2.00 (1.00‐3.00) h
AUCinf [2, 16]: 1120 (28) ng • h/mL
AUClast [2, 16]: 1102 (29) ng • h/mL
Cmax [2, 16]: 241.5 (50) ng/mL
JAK1 enzyme kinase selectivity over JAK2 (JAK2): approximately 26 fold
JAK1 enzyme kinase selectivity over JAK3 (JAK3): > 230 fold
JAK1 enzyme kinase selectivity over TYK2 (tyrosine kinase 2 (TYK2)): ~74 fold
pharmacological activity of metabolite (JAK1): active metabolites
share of circulating species [3]: 11%
IC50 [4]: 296 nM
fraction unbound in plasma (fu) [5]: 0.63
blood/plasma ratio [6]: 1.13

C[C@H](O)CS(=O)(=O)NC1CC(N(C)c2ncnc3[nH]ccc23)C1 (stereo partly drawn) [M2]
IC50 [1]: 50.6 nM
unadjusted geometric mean ratio for MRAUCinf [2, 12]: 0.680
MRAUCinf (ratio of metabolite to abrocitinib for AUCinf) ([2]; mild hepatic impairment): 0.15 (25)
tmax ([2]; mild hepatic impairment): 2.50 (1.00‐4.00) h
AUCinf [2, 13]: 1178 (22) ng • h/mL
AUClast [2, 13]: 1081 (25) ng • h/mL
Cmax [2, 13]: 139.9 (29) ng/mL
unadjusted geometric mean ratio for MRAUCinf [2, 14]: 0.655
MRAUCinf (ratio of metabolite to abrocitinib for AUCinf) ([2]; moderate hepatic impairment): 0.15 (78)
tmax ([2]; moderate hepatic impairment): 2.00 (2.00‐4.00) h
AUCinf [2, 15]: 1309 (38) ng • h/mL
AUClast [2, 15]: 1192 (43) ng • h/mL
Cmax [2, 15]: 119.2 (43) ng/mL
MRAUCinf (ratio of metabolite to abrocitinib for AUCinf) ([2]; normal hepatic function): 0.22 (56) ^b
tmax ([2]; normal hepatic function): 2.00 (1.00‐3.00) h
AUCinf [2, 16]: 1519 (36) ^b ng • h/mL
AUClast [2, 16]: 1395 (35) ng • h/mL
Cmax [2, 16]: 253.1 (40) ng/mL
JAK1 enzyme kinase selectivity over JAK2 (JAK2): 49 fold
JAK1 enzyme kinase selectivity over JAK3 (JAK3): > 559 fold
JAK1 enzyme kinase selectivity over TYK2 (tyrosine kinase 2 (TYK2)): 68 fold
pharmacological activity of metabolite (JAK1): active metabolites
share of circulating species [3]: 12%
IC50 [4]: 90.5 nM
fraction unbound in plasma (fu) [5]: 0.71
blood/plasma ratio [6]: 1.27

CCCS(=O)(=O)N[C@H]1C[C@@H](N(C)c2ncnc3[nH]ccc23)C1 [abrocitinib, N‐{cis‐3‐[Methyl(7H‐pyrrolo[2,3‐d]pyrimidin‐4‐yl)amino]cyclobutyl}propane‐1‐sulfo namide]
AUC(0-inf) [2, 17]: 7450 ng·h/mL
AUC(0-inf) [2, 18]: 8600 ng·h/mL
AUC(0-inf) [2, 19]: 5590 ng·h/mL
AUC(0-t) [2, 17]: 7430 ng·h/mL
AUC(0-t) [2, 18]: 8550 ng·h/mL
AUC(0-t) [2, 19]: 5550 ng·h/mL
Cmax ([2]; human, plasma, po, 200 mg, Cmax, mild hepatic impairment): 1280 ng/mL
Cmax ([2]; human, plasma, po, 200 mg, Cmax, moderate hepatic impairment): 1430 ng/mL
Cmax ([2]; human, plasma, po, 200 mg, Cmax, normal hepatic function): 1350 ng/mL
tmax ([2]; human, plasma, po, 200 mg, tmax, mild hepatic impairment): 2 h
tmax ([2]; human, plasma, po, 200 mg, tmax, moderate hepatic impairment): 1 h
tmax ([2]; human, plasma, po, 200 mg, tmax, normal hepatic function): 2 h
increase in AUCinf [2, 12]: ≈ 33.3%
effect of hepatic impairment on PK and safety ([2]; mild or moderate hepatic impairment): no clinically relevant effect
increase in AUCinf [2, 14]: ~54.0%
subjects with laboratory abnormality leukocyte esterase (≥1) ([7]; mild hepatic impairment): 4 subjects
subjects reporting diarrhea ([7]; mild hepatic impairment (25%)): 2 subjects
subjects reporting headache ([7]; mild hepatic impairment (25%)): 2 subjects
subjects with treatment-emergent adverse events ([7]; mild hepatic impairment (N = 8)): 3 subjects
subjects with laboratory abnormality leukocyte esterase (≥1) ([7]; moderate hepatic impairment): 5 subjects
subjects reporting adverse events ([7]; moderate hepatic impairment (N = 8)): No subjects
subjects with laboratory abnormality leukocyte esterase (≥1) ([7]; normal hepatic function): 1 subject
safety and tolerability ([7]; single 200-mg oral dose, all 3 hepatic function groups): generally safe and well tolerated
absolute oral bioavailability [8]: 60%
fraction absorbed [8]: 91%
median tmax ([9]; healthy subjects, suspension, doses of 3 to 200 mg): < 1 h
increases in Cmax and AUCτ with increasing dose ([9]; multiple dose, total daily dose 30 mg up to 400 mg): greater than proportional
increases in AUCinf, dose proportionality ([9]; single doses 400 and 800 mg): greater than dose proportional
Cmax dose proportionality ([9]; single-dose range 3 to 800 mg): increased proportionally with dose
share of circulating species [3]: 26%
efficacy and tolerability in moderate to severe atopic dermatitis [10]: effective and well tolerated; also recorded: safe and efficacious
safety and tolerability of higher doses [11]: safe and well tolerated
